# Only some compounds are listed: those with a hit (about 2.7% of all), similar ones and a draw of the others.
# Yeast life ext: compounds extending yeast replicative lifespan, primary screen, S. cerevisiae, OD615. S. cerevisiae growth with nicotinamide; deaD strain in restrictive glucose medium. inhibition of the nicotinamide effect, % at 10 µM. hit rate 0.68% among 130,000;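 active = inhibition above a set limit, placed 3 SD over the median of all compounds, cut at about 26% in these data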;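 note: 0% = nicotinamide-treated wells and 100% = cells grown without nicotinamide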
#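 assay system = DeaD-strain S. cerevisiae | measured by = absorbance at 615 nm | probe or stimulus = nicotinamide 1.5 mM | buffer or medium = CSMM-D glucose medium, restrictive | times = 48 h at 30 °C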
# Yeast growth inh: growth inhibitors of yeast BB579 in restrictive medium, primary screen, yeast lifespan-shortening project, S. cerevisiae. OD615, 48 h. inhibition, % at 10 µM. hit rate 0.51% among 140,000. AID 804, 2007;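 active = inhibition above a set limit, 3 SD over the mean compound inhibition, cut at about 44% in these data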
#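 System: Saccharomyces cerevisiae DeaD strain BB579, replicative lifespan model yeast | Buffer or medium: Restrictive glucose-based CSMM-D medium | Times: 4 h preincubation and 48 h exposure at 30 °C | Detection: OD615 turbidity measurement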
# sdo1 growth: growth rescue of sdo1-depleted yeast, primary screen, S. cerevisiae, bone marrow failure model. hit rate 0.21% among 140,000. S. cerevisiae sdo1-depleted JHY4D growth rescue, OD600 30 h; stronger effect = higher value; pdr5 snq2 efflux-pump mutant strain. z-score at 10 µM. AID 817, 2007;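 active = z-score above 3 at both the 24 hr and the 30 hr optical density reads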;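 note: z-score against mean and SD of all compound wells on the same plate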
# RAM network inh: inhibitors of the yeast RAM network, primary screen, dse1pr::URA3 reporter, 5-FOA selection; S. cerevisiae dse1pr::URA3 reporter, 5-FOA growth OD615, 2 d; analog-sensitive cbk1-as2 kinase mutant strain; inhibition, % at 50 µM; hit rate 1.8% among 190,000; AID 868, 2007;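 active = inhibition above a set limit, 3 SD over mean compound inhibition, cut at about 8.4% in these data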;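 note: 0% = DMSO-only wells with no growth and 100% = 10 µM 1-NA-PP1 full growth; inhibition rescues growth on 5-FOA so higher OD means more RAM inhibition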
# An asterisk follows results filed as active; x = no result shown.
SMILES,Yeast life ext,Yeast growth inh,sdo1 growth,RAM network inh
c1ccc(-c2nnc3sc(-c4ccncc4)nn23)cc1,-12,2,0.95,0
CC(=O)CN1Cc2ccccc2/C1=N\C(=O)Nc1ccccc1,-19,-24,-0.6,1
CCOC(=O)C(C)(C)N(Cc1ccc(C)cc1)S(=O)(=O)c1ccc(Cl)c([N+](=O)[O-])c1,-3,-25,-0.38,9.8*
CSc1nc2nc3c(cc2c(=O)[nH]1)C(O)Oc1ccc(C)cc1-3 (stereo not drawn),x,x,x,2
CCOc1ccc(S(=O)(=O)Nc2ccccc2C(=O)Nc2ccccc2N2CCOCC2)cc1,18,-67,-2.3,8.8*
Cc1cc(NS(=O)(=O)c2ccc(NC(=S)NC(=O)c3cccnc3)cc2)no1,x,x,x,9.3*
CON/C=C(\C=Nc1ccccc1)c1ncc(C(F)(F)F)cc1Cl,-6,-30,-0.44,6
O=C(N/N=C\c1cccc([N+](=O)[O-])c1O)C1COc2ccccc2O1 (stereo not drawn),-6,64*,1.2,-1
CC(C)Cc1nc(C(N)=O)c2[nH]c(=O)n(-c3ccc(F)cc3)c2n1,-3,-28,-0.33,1
Cc1onc(-c2c(F)cccc2Cl)c1C(N)=S,x,x,x,1
COc1ccc(-c2csc(/C(C#N)=C\c3cccc([N+](=O)[O-])c3)n2)cc1,-2,-45,-0.49,5
CCOC(=O)c1c(N)sc2c(OC)c(Br)ccc12,-23,95*,-2.2,2
COc1cc(/C=N/NC(=O)c2ccncc2)ccc1OC(=O)c1ccc([N+](=O)[O-])cc1,44*,-10,0.42,4
CCOC(=O)c1csc(NC(=O)CC2CCCC2)n1,x,x,x,3
Fc1cccc2sc(Nc3nnc(-c4ccco4)o3)nc12,94*,-46,0.54,2
Cc1cc2occ(CC(=O)NCc3cccs3)c2cc1C(C)C,3,-20,-1.4,2
Cc1ccc(NC(=S)NCCSc2ccc(Cl)cc2)c(C)c1,1,43,-2.3,11*
CCOc1ccc(C(=O)Nc2ccc(NC(=O)c3cccs3)cc2)cc1[N+](=O)[O-],1,-22,-0.28,10*
Cc1ccc(C)c2c1cc(C)c1nnc(SCC(=O)N3CCCc4ccccc43)n12,15,-38,-0.9,0
O=C(O)c1ccc(S(=O)(=O)Nc2ccc(O)c(Sc3nc4ccccc4s3)c2)cc1,x,x,x,9.8*
c1ccc2nc3c(nc2c1)[nH]c1ccccc13,x,77*,-0.84,4
Cc1cc(C)nc(NS(=O)(=O)c2ccc(NC(=O)c3cccs3)cc2)n1,-17,-34,-0.19,2
CCCNC(=O)CCC(NS(=O)(=O)c1ccc(C)cc1)C(=O)NCCC (stereo not drawn),80*,-33,0.58,2
CCOC(=O)C(C)(C)N(Cc1ccc(Cl)cc1)S(=O)(=O)c1ccc(Cl)c([N+](=O)[O-])c1,8,-48,-2.1,9.4*
CNC(=O)C1CC(=O)N(Cc2ccccc2)C(=Nc2ccc(OC)cc2)S1 (stereo not drawn),14,-5,0.15,2
SMILES,Yeast life ext,Yeast growth inh,sdo1 growth,RAM network inh
CC(=O)Nc1nc2ccccc2n1Cc1ccccc1,-23,-3,2.3,1
O=C(CNC(=O)c1ccco1)OC(C(=O)c1ccccc1)c1ccccc1 (stereo not drawn),-8,-36,-0.04,0
CCCN(CC(=O)Nc1ccc(Cl)cc1Cl)C(=O)/C=C/c1cccc([N+](=O)[O-])c1,0,-1,-0.29,6
Cc1ccccc1-c1nc2sc(-c3ccccc3)cc2c(=O)o1,-1,-40,-0.81,4
O=C(NC(=S)Nc1cccc(Cl)c1N1CCCCC1)c1ccco1,18,-29,-1.6,9.7*
COCCN(CCOC)CC(O)COC(c1ccccc1)c1ccccc1 (stereo not drawn),x,x,x,2
Cc1cc(C)nc(N(C#N)CCOc2ccccc2)n1,-18,-7,-0.37,-1
O=C(Cn1c(=O)oc2cc(S(=O)(=O)N3CCCCCC3)ccc21)NC1CCCCC1,-10,-24,1.6,8.8*
COc1ccc2[nH]c(C)c(CCNc3ccc(C(F)(F)F)cc3[N+](=O)[O-])c2c1,-2,-15,-1.5,4
COC(=O)c1ccc(C(=O)OC)c(NC(=O)CSc2cccc[n+]2[O-])c1,-29,99*,1.5,-1
Cc1ccc(N2CCN(C(=S)c3ccc(N(C)C)cc3)CC2)cc1,-8,-10,-1.7,1
Cn1cc(C(=O)N/N=C/C2=C(N3CCOCC3)C(=C\c3ccccc3)/CC2)ccc1=O,3,-32,-0.22,-1

# Screening data from PubChem.
